Experimental findings from ChEMBL document CHEMBL4396943, “The tetrahydroxanthone-dimer phomoxanthone A is a strong inducer of apoptosis in cisplatin-resistant solid cancer cells” (Bioorg Med Chem, 2019) are described below.

The source made the active and inactive calls. The rule behind the calls is not given here.

For assay [1], the system named is A2780. The assay can be described thus: Effect on ROS generation in human A2780 cells at 316 nM incubated for 18 hrs by H2DCFDA staining based flow cytometry. It counts as functional, cell-based. In short, it runs like this:
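Cells plated in 24-well plates (about 150,000/well) overnight, then exposed 18 h. Washed and moved to phenol red-free, serum-free RPMI-1640, then loaded with 10 µM H2DCF-DA for 30 min at 37 °C in the dark. One aliquot read directly, the other after 250 µM H2O2 for 1 h at 37 °C. DCF fluorescence read by flow cytometry. Three independent experiments.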

For assay [2], the system named is A2780. The assay can be described thus: Induction of apoptosis in human A2780 cells assessed as depolarization of mitochondrial membrane potential at 1 uM by TMRE staining based flow cytometry. The assay is classed as functional, cell-based. The note with it: TDE = time-dependent effect. In short, it runs like this:
(§1)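 Cells seeded overnight; medium switched to FBS-free just before treatment to avoid TMRE ester cleavage. Exposure 1 h, 2 h or 24 h, then TMRE staining for 20 min. Cells trypsinized, centrifuged at 4 °C and read by flow cytometry. Medium as negative control, 20 µM CCCP as positive control. […]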
A general note: In flow cytometry, cells or beads pass a laser one at a time.

Assay [3] concerns J82. Put plainly: Potency index, ratio of cisplatin IC50 to compound IC50 for antiproliferative activity in cisplatin resistant human J82 cells assessed as reduction in cell viability incubated for 72 hrs by MTT assay. It counts as functional. The method, boiled down: (§2)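 Cells seeded in 96-well plates overnight, exposed 72 h to increasing concentrations. MTT (5 mg/ml) added for 15 min, formazan dissolved in DMSO, absorbance read at 544 nm with 690 nm background subtracted. IC50 is the concentration reducing signal by 50%. Three independent experiments in triplicate. CisR sublines made by weekly intermittent cisplatin exposure for 24–30 weeks.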
Background: Tetrazolium assays rely on reduction of a dye to a coloured formazan, in cell work by metabolically active cells.

The test system of assay [4] is A2780. Put plainly: Antiproliferative activity against human A2780 cells assessed as reduction in cell viability incubated for 24 hrs by MTT assay. The assay is classed as functional, cell-based. Conditions: A2780, 24 h. In short, it runs like this: (§3)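 Cells seeded overnight in 96-well plates, then exposed to increasing concentrations (compound dissolved in DMSO, diluted in medium) for the stated time. MTT (5 mg/ml in PBS) added for 15 min, formazan dissolved in DMSO, absorbance read at 544 nm minus 690 nm background. IC50 = concentration giving 50% signal decrease. At least three independent experiments in triplicate.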

Assay [5] has as its system A2780. Put plainly: Induction of apoptosis in human A2780 cells assessed as decrease in mitochondrial membrane potential at 1 uM incubated for 24 hrs by TMRE staining based flow cytometry. It counts as functional, cell-based. In short, it runs like this: as §1
The test system of assay [6] is A2780cisR. Put plainly: Ratio of IC50 for antiproliferative activity in human A2780cisR cells assessed as reduction in cell viability incubated for 24 hrs by MTT assay to IC50 for antiproliferative activity in human A2780cisR cells assessed as reduction in cell viability incubated for 72 hrs by MTT assay. The assay is classed as functional. In short, it runs like this:
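MTT assay as for the viability IC50s (overnight seeding, MTT 15 min, DMSO solubilisation, 544/690 nm), with PXA incubation for 24 h versus 72 h. IC50 is the concentration giving a 50% signal decrease. At least three independent experiments.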

The subject of assay [7] is A2780cisR. Put plainly: Potency index, ratio of cisplatin IC50 to compound IC50 for antiproliferative activity in human A2780cisR cells assessed as reduction in cell viability incubated for 72 hrs by MTT assay. It counts as functional. In short, it runs like this: as §2
Assay [8] has as its system A2780. The assay can be described thus: Induction of apoptosis in human A2780 cells assessed as depolarization of mitochondrial membrane potential incubated for 2 hrs by TMRE staining based flow cytometry. The assay is classed as functional, cell-based. The method, boiled down:
(§4)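 Cells seeded overnight; complete medium swapped for FBS-free medium just before treatment to avoid TMRE ester cleavage. Exposure to PXA for 1 h, 2 h or 24 h. TMRE staining 20 min, cells collected by trypsinisation, ΔΨm read by flow cytometry. Medium served as negative control, 20 µM CCCP as positive control. Mean ± SEM reported.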

The subject of assay [9] is A2780cisR. Put plainly: Induction of apoptosis in human A2780cisR cells assessed as increase in activation of caspase 3/7 at 10 uM incubated for 24 hrs by hoechst 33342 staining based fluorescence microscopy (reference value: 0.8%). The assay is classed as functional.
The test system of assay [10] is J82. The assay can be described thus: Cell cycle arrest in cisplatin resistant human J82 cells assessed as accumulation at G1 phase at 10 uM incubated for 24 hrs by propidium iodide staining based flow cytometry (reference value: 78.1%). It counts as functional. The method, boiled down:
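After 24 h exposure, cells washed in ice-cold PBS. About 2 million cells fixed in cold 70% ethanol at −20 °C for at least 24 h. Stained with 0.1% Triton X-100, 200 µg/ml RNase A and 20 µg/ml propidium iodide in PBS, 15 min at 37 °C in the dark. DNA content read by flow cytometry with doublet discrimination. Medium as untreated control, paclitaxel as G2/M control. Three independent experiments.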

The subject of assay [11] is J82. Put plainly: Induction of apoptosis in cisplatin-resistant human J82 cells assessed as nuclear condensation by measuring reduced size and increased intensity of nuclei at 30 uM incubated for 24 hrs by hoechst 33342 staining based fluorescence microscopy. It counts as functional, cell-based.
For assay [12], the system named is J82. Put plainly: Induction of apoptosis in human J82 cells assessed as accumulation in subG1 phase at 5 uM incubated for 24 hrs by propidium iodide staining based flow cytometry relative to control. The assay is classed as functional. In short, it runs like this: (§5)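 About 100,000 cells/well plated; after one day, treated 24 h. Cells lysed in hypotonic buffer (0.1% sodium citrate, 0.1% Triton X-100, 100 µg/ml propidium iodide) and kept overnight at 4 °C in the dark. Sub-G1 fraction measured by flow cytometry. Medium as control, cisplatin as positive control.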

Assay [13] has as its system A2780cisR. Put plainly: Induction of apoptosis in human A2780cisR cells assessed as depolarization of mitochondrial membrane potential at 1 uM incubated for 2 hrs by TMRE staining based flow cytometry. It counts as functional. In short, it runs like this: as §4
The next assay has as its system KYSE-510. The assay can be described thus: Antiproliferative activity against human KYSE-510 cells assessed as reduction in cell viability incubated for 72 hrs by MTT assay. It counts as functional, cell-based. The note with it: KYSE-510, 72 h. The method, boiled down: as §3
Assay [14] relates to A2780cisR. Put plainly: Induction of apoptosis in human A2780cisR cells assessed as accumulation in subG1 phase at 1 uM incubated for 24 hrs by propidium iodide staining based flow cytometry relative to control. It counts as functional. The method, boiled down: as §5
Assay [15] relates to A2780cisR. Put plainly: Reduction of H2O2-induced ROS generation in human A2780cisR cells at 316 nM incubated for 18 hrs by H2DCFDA staining based flow cytometry. It counts as functional, cell-based. In short, it runs like this:
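Cells plated overnight in growth medium (approx. 150,000 cells/well), exposed to compound for 18 h. Then washed with PBS and moved to phenol red-free RPMI-1640 without FBS or antibiotics. Loaded with 10 µM H2DCF-DA, 30 min, 37 °C, dark. One aliquot then given 250 µM H2O2 for 1 h at 37 °C in the dark. DCF fluorescence read by flow cytometry; three independent experiments.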

Assay [16] relates to A2780. Put plainly: Induction of apoptosis in human A2780 cells assessed as depolarization of mitochondrial membrane potential incubated for 1 hr by TMRE staining based flow cytometry. The assay is classed as functional, cell-based. In short, it runs like this:
as §4

In assay [17] the test system is A2780. The assay can be described thus: Induction of apoptosis in human A2780 cells assessed as increase in intracellular calcium level at 1 and 30 uM incubated for 30 mins by fluorimetry. The assay is classed as functional, cell-based. In short, it runs like this: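 Cells seeded in 96-well plates overnight, washed twice with Krebs-HEPES buffer, loaded 1 h at 37 °C in the dark with Oregon Green BAPTA-1 AM (final 3 µM) and Pluronic F-127. Buffer replaced, PXA added, fluorescence at 544 nm recorded for 30 min, with or without 1 mM extracellular Ca2+. Three experiments, mean ± SEM.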
In general terms: Calcium assays in cells follow changes in intracellular calcium, usually with a dye or a luminescent sensor.

`CC(=O)OC[C@]12Oc3c(-c4ccc(O)c5c4O[C@@]4(COC(C)=O)C(=C(O)C[C@@H](C)[C@H]4OC(C)=O)C5=O)ccc(O)c3C(=O)C1=C(O)C[C@@H](C)[C@H]2OC(C)=O` [PHOMOXANTHONE A]: the outcome in the assay on A2780 [1] was inactive. In addition, the Activity result was “Tde” with A2780 [2]; “Dose-dependent effect” with A2780 [8]; 71% with A2780cisR [9]; 81.2% in the assay on J82 [10]; 53% with J82 [12]; 50% in the assay on A2780cisR [13]. In addition, the Activity with A2780cisR [14] was 70%; in the assay on A2780 [16], “Dose-dependent effect”. In addition, the “Ratio IC50” value in the assay with J82 [3] came to 4; with A2780cisR [6], 1.4; with A2780cisR [7] it was 9. Moreover, the IC50 was 1.44 µM with A2780 [4] (read-out: IC50); 1.45 µM with A2780 [4] (read-out: pIC50 (converted)); 0.75 µM with A2780 [8] (A2780, 2 h); 0.76 µM in the assay on KYSE-510; 1.01 µM with A2780 [16] (A2780, 1 h). Further, the result in the assay on A2780 [5], with J82 [11] and in the assay on A2780 [17] was Active. In addition, the inhibition result in the assay with A2780cisR [15] is “inactive”.
